# Assay results published in ChEMBL document CHEMBL1158040, “Biological activities and 3D QSAR studies of a series of Delisea pulchra (cf. fimbriata) derived natural products” (J Nat Prod, 2006).
# Tested on: not listed separately
# Experiment: Selectivity index, ratio of IC50 for human KB cells to IC50 for Plasmodium falciparum W2
# Format: toxicity, cell-based
# Settings: KB cells versus Plasmodium falciparum W2, read-out: Ratio IC50
# Procedure, shortened: (§1)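 Plasmodium falciparum clones were assayed in vitro: D6 (chloroquine-sensitive) and W2 (chloroquine-resistant). IC50 is in μg/mL. The selectivity index is the ratio of the antimalarial to the cytotoxic activity.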
row,SMILES,selectivity ratio
1,C=C[C@H]1CN2CC[C@H]1C[C@H]2[C@H](O)c1ccnc2ccc(OC)cc12 [QUININE],> 700
2,OC(c1cc(C(F)(F)F)nc2c(C(F)(F)F)cccc12)C1CCCCN1 (stereo not given) [MEFLOQUINE],4380
3,C[C@@H]1CC[C@H]2[C@@H](C)C(=O)O[C@@H]3O[C@@]4(C)CC[C@@H]1[C@]32OO4 [ARTEMISININ],> 3280

# Tested on: not listed separately
# Experiment: Selectivity index, ratio of IC50 for human KB cells to IC50 for Plasmodium falciparum D6
# Format: toxicity, cell-based
# Settings: KB cells versus Plasmodium falciparum D6, read-out: Ratio IC50
# Procedure, shortened: as §1
row,SMILES,selectivity ratio
1,C=C[C@H]1CN2CC[C@H]1C[C@H]2[C@H](O)c1ccnc2ccc(OC)cc12 [QUININE],> 1830
2,OC(c1cc(C(F)(F)F)nc2c(C(F)(F)F)cccc12)C1CCCCN1 (stereo not given) [MEFLOQUINE],710
3,C[C@@H]1CC[C@H]2[C@@H](C)C(=O)O[C@@H]3O[C@@]4(C)CC[C@@H]1[C@]32OO4 [ARTEMISININ],> 18200

# Tested on: KB
# Experiment: Cytotoxicity against human KB cells
# Format: functional
# Settings: read-out: ED50 (the source's name)
row,SMILES,EC50
1,C=C[C@H]1CN2CC[C@H]1C[C@H]2[C@H](O)c1ccnc2ccc(OC)cc12 [QUININE],> 20000 ng/mL
2,OC(c1cc(C(F)(F)F)nc2c(C(F)(F)F)cccc12)C1CCCCN1 (stereo not given) [MEFLOQUINE],3500 ng/mL
3,C[C@@H]1CC[C@H]2[C@@H](C)C(=O)O[C@@H]3O[C@@]4(C)CC[C@@H]1[C@]32OO4 [ARTEMISININ],> 20000 ng/mL

# Tested on: Plasmodium falciparum
# Experiment: Antimalarial activity against chloroquine-resistant Plasmodium falciparum W2
# Format: functional, organism-based
# Settings: not given
# Procedure, shortened: (§2)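 In vitro growth inhibition of Plasmodium falciparum clones D6 (chloroquine-sensitive) and W2 (chloroquine-resistant); IC50 reported in μg/mL.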
row,SMILES,IC50
1,C=C[C@H]1CN2CC[C@H]1C[C@H]2[C@H](O)c1ccnc2ccc(OC)cc12 [QUININE],29 ng/mL
2,OC(c1cc(C(F)(F)F)nc2c(C(F)(F)F)cccc12)C1CCCCN1 (stereo not given) [MEFLOQUINE],1 ng/mL
3,C[C@@H]1CC[C@H]2[C@@H](C)C(=O)O[C@@H]3O[C@@]4(C)CC[C@@H]1[C@]32OO4 [ARTEMISININ],6 ng/mL

# Tested on: Plasmodium falciparum
# Experiment: Antimalarial activity against chloroquine-sensitive Plasmodium falciparum D6
# Format: functional, organism-based
# Settings: not given
# Procedure, shortened: as §2
row,SMILES,IC50
1,C=C[C@H]1CN2CC[C@H]1C[C@H]2[C@H](O)c1ccnc2ccc(OC)cc12 [QUININE],11 ng/mL
2,OC(c1cc(C(F)(F)F)nc2c(C(F)(F)F)cccc12)C1CCCCN1 (stereo not given) [MEFLOQUINE],5 ng/mL
3,C[C@@H]1CC[C@H]2[C@@H](C)C(=O)O[C@@H]3O[C@@]4(C)CC[C@@H]1[C@]32OO4 [ARTEMISININ],1 ng/mL
